Data on five molecules can be found in ChEMBL document CHEMBL1141721, “Structure-toxicity relationship of aminoglycosides: correlation of 2'-amine basicity with acute toxicity in pseudo-disaccharide scaffolds” (Bioorg Med Chem, 2008).

In brackets after ≈: the same amount, converted by molar mass.

Data set [1] concerns Pseudomonas aeruginosa. The data set can be described thus: Antimicrobial activity against Pseudomonas aeruginosa ATCC 27853 by double-microdilution method. In kind it is functional.
A further data set has as its system Bacillus subtilis. Description: Antimicrobial activity against Bacillus subtilis by double-microdilution method. In kind it is functional. In a few lines:
(§1)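 Double-microdilution method following NCCLS, starting at 384 µg/mL of compound with doubling dilutions. Run in triplicate (a table footnote says duplicates), with analogous results in three separate experiments.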

The test system of data set [2] is Staphylococcus epidermidis. The data set can be described thus: Antimicrobial activity against Staphylococcus epidermidis ATCC 12228 by double-microdilution method. Type of data set: functional. Put shortly:
as §1

The subject of data set [3] is Escherichia coli. Description: Antimicrobial activity against Escherichia coli R477-100 by double-microdilution method. In kind it is functional.
Data set [4] can be described thus: Toxicity in iv dosed ICR mouse assessed as effect on mortality after 4 days. Type of data set: organism-based. The settings on record: in vivo.
For data set [5], the system named is Escherichia coli. Description: Inhibition of translation in Escherichia coli S30 extract by coupled transcription/translation assay. In kind it is functional. In a few lines:
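E. coli S30 extract for circular DNA with pBES-Tluc plasmid, coupled transcription/translation. 25 µL reactions with varied aminoglycoside concentrations, 60 min at 37 °C, then 5 min on ice. Diluted into Tris-phosphate 25 mM pH 7.8 buffer with DTT, CDTA, glycerol, Triton X-100 and BSA. Luciferase luminescence read at once; IC50 fitted from concentration-response curves of at least two independent experiments.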

Data set [6] relates to Escherichia coli. Description: Antimicrobial activity against Escherichia coli ATCC 25922 by double-microdilution method. In kind it is functional.
For data set [7], the system named is Escherichia coli. Description: Antimicrobial activity against Escherichia coli XL1 expressing APH(3')-1a by double-microdilution method. Type of data set: functional.
Data set [8] relates to Pseudomonas aeruginosa. The data set can be described thus: Antimicrobial activity against Pseudomonas aeruginosa 584/5 isolate by double-microdilution method. In kind it is functional.
Data set [9] relates to Pseudomonas aeruginosa. The data set can be described thus: Antimicrobial activity against Pseudomonas aeruginosa 590 isolate by double-microdilution method. Type of data set: functional. In a few lines: as §1
A short description of data set [10]: Inhibition of Pseudomonas aeruginosa APH(3')-2b assessed as rate of NADH absorbance decrease by pyruvate kinase/lactate dehydrogenase coupled assay. In a few lines:
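Purified recombinant APH(3')-IIb, affinity-purified on a neomycin B column. ATP consumption followed by pyruvate kinase/lactate dehydrogenase coupling as NADH decrease at 340 nm. Buffer: 50 mM Tris-HCl pH 7.5, 40 mM KCl, 10 mM MgCl2, 1 mM ATP, 2.5 mM PEP. Neamine substrate 1–100 µM, inhibitor 0–1000 µM. 5 min preincubation at 37 °C, started with enzyme. Ki by nonlinear regression.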

Data set [11] concerns Pseudomonas aeruginosa. The data set can be described thus: Activity of Pseudomonas aeruginosa APH(3')-2b assessed as rate of NADH absorbance decrease by pyruvate kinase/lactate dehydrogenase coupled assay. In a few lines:
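Recombinant APH(3')-IIb purified on a neomycin B affinity column. Substrate neamine 1–100 μM, inhibitor 0–1000 μM. Preincubation 5 min at 37 °C, then started with enzyme. NADH loss read at 340 nm; Ki by nonlinear regression.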

Take `CN[C@@H]1[C@@H](O)[C@@H](O[C@@H]2[C@@H](O)[C@H](O[C@H]3O[C@H](CN)[C@H]4OCO[C@@H]4[C@H]3N)[C@@H](N)C[C@H]2N)OC[C@]1(C)O`: the MIC came to 24 mg/L (≈ 48.6 µM) with Pseudomonas aeruginosa [1]; 12 mg/L (≈ 24.3 µM) against Bacillus subtilis; 24 mg/L (≈ 48.6 µM) in data set [2]; 48 mg/L (≈ 97.3 µM) against Escherichia coli [3]; 48 mg/L (≈ 97.3 µM) in the data set on Escherichia coli [6]; 12 mg/L (≈ 24.3 µM) with Escherichia coli [7]. Further, the MIC was determined as 24 mg/L (≈ 48.6 µM) in the data set on Pseudomonas aeruginosa [8] and 48 mg/L (≈ 97.3 µM) against Pseudomonas aeruginosa [9]. Besides, the median lethal dose (LD50) at 96 h in data set [4] stood at 226 mg/kg. The IC50 in the data set with Escherichia coli [5] worked out at 0.038 µM.

On to `NC[C@@H]1CC[C@@H](N)[C@@H](O[C@H]2[C@H](O)[C@@H](O)[C@H](N)C[C@@H]2N)O1` [GENTAMINE C1A], for which 192 mg/L (≈ 661 µM) was the least that counted as inhibitory with Escherichia coli [3] (MIC). In addition, in [10], the inhibition constant (Ki) was found to be 650 µM. Also, in [4], the LD50 at 96 h was found to be 103 mg/kg.

With `CNC1C(O)C(OC2C(N)CC(N)C(OC3OC(CN)CCC3N)C2O)OCC1(C)O` (stereo not drawn) [GENTAMICIN C1A], the minimum inhibitory concentration (MIC) is 6 mg/L (≈ 13.3 µM) in the data set on Bacillus subtilis, 6 mg/L (≈ 13.3 µM) in data set [2] and 384 mg/L (≈ 854 µM) in the data set with Pseudomonas aeruginosa [9].

In the data set on Escherichia coli [3], `NC[C@H]1O[C@H](O[C@H]2[C@H](O)[C@@H](O)[C@H](N)C[C@@H]2N)[C@H](N)[C@@H](O)[C@@H]1O` [NEAMINE] registered an MIC of 96 mg/L (≈ 298 µM). For the same molecule, in the data set with Pseudomonas aeruginosa [11], the Michaelis constant (Km) is 10.3 µM and the turnover number (kcat) was 1.7 s⁻¹. Also, the LD50 at 96 h in [4] amounted to 161 mg/kg.

As to `NC[C@H]1O[C@H](O[C@H]2[C@H](O)[C@@H](O)[C@H](N)C[C@@H]2N)[C@H](N)[C@H]2OCO[C@@H]21`, the MIC against Escherichia coli [3] was greater than 384 mg/L. In data set [10], the Ki was 642 µM. In data set [4], the LD50 at 96 h came to 303 mg/kg.
